In ChEMBL document CHEMBL1122980, “Stereoselective metabolism of conformational analogues of warfarin by beta-naphthoflavone-inducible cytochrome P-450” (J Med Chem, 1985) one finds RPF and Metabolism rate data, which are given here for 26 compounds.

The data set is filed under the species Rattus norvegicus. In words: Rate of metabolism in liver microsomes (BNF treated rats). The class given is ADME. In short, it runs like this:
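Liver microsomes pooled from three male Sprague–Dawley rats (140–170 g) given BNF ip (80 mg/kg in corn oil) daily for 3 days, taken on day 4. Microsomal protein 2 mg/mL. Substrate added after 2-min equilibration, 200 μg/mL in acetone, or warfarin also in pH 7.4 phosphate buffer. Incubated 20 min at 37 °C, triplicate. Hydroxy metabolites quantified by GC/MS against deuterated internal standards. Rates given per nmol P-450 per min, mean ±SD.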
A general note: Liver microsomes are vesicles of endoplasmic reticulum, rich in cytochrome P450 enzymes.
For `CO[C@]1(C)C[C@H](c2ccccc2)c2c(c3ccc(O)cc3oc2=O)O1`, the RPF is listed as 12.8 pM nM-1.

Regarding `CO[C@]1(C)C[C@@H](c2ccccc2)c2c(c3cccc(O)c3oc2=O)O1`, the RPF was 42.8 pM nM-1.

In the case of `COC1(C)C[C@H](c2ccccc2)c2c(c3cc(O)ccc3oc2=O)O1` (some centres undefined), the RPF was 20.3 pM nM-1.

In the case of `CO[C@]1(C)C[C@@H](c2ccccc2)c2c(c3ccc(O)cc3oc2=O)O1`, the RPF is 14.9 pM nM-1.

Take `CO[C@]1(C)C[C@H](c2ccccc2)c2c(c3cccc(O)c3oc2=O)O1`: the RPF is listed as 14.9 pM nM-1.

In the case of `CO[C@]1(C)C[C@@H](c2ccc(O)cc2)c2c(c3ccccc3oc2=O)O1`, the RPF is reported as 73.5 pM nM-1.

With `CO[C@@]1(C)C[C@H](c2ccccc2)c2c(c3cccc(O)c3oc2=O)O1`, the RPF is 15.1 pM nM-1.

As for `COC1(C)C[C@H](c2ccc(O)cc2)c2c(c3ccccc3oc2=O)O1` (some centres undefined), the RPF was 76.2 pM nM-1.

`CO[C@]1(C)C[C@H](c2ccc(O)cc2)c2c(c3ccccc3oc2=O)O1`: the RPF is on record as 52 pM nM-1.

Consider `CO[C@]1(C)C[C@@H](c2ccccc2)c2c(c3cc(O)ccc3oc2=O)O1`, for which the RPF is on record as 24.1 pM nM-1.

For `CO[C@@]1(C)C[C@@H](c2ccccc2)c2c(c3cccc(O)c3oc2=O)O1`, the RPF is 34.6 pM nM-1.

With `COC1(C)C[C@@H](c2ccccc2)c2c(c3ccc(O)cc3oc2=O)O1` (some centres undefined), the RPF was 13.9 pM nM-1.

For `COc1c([C@H](CC(C)=O)c2ccc(O)cc2)c(=O)oc2ccccc12`, the RPF is given as 85.3 pM nM-1.

Regarding `COc1c([C@H](CC(C)=O)c2ccccc2)c(=O)oc2ccc(O)cc12`, the RPF is listed as 11.5 pM nM-1.

With `COc1c([C@H](CC(C)=O)c2ccccc2)c(=O)oc2cc(O)ccc12`, the RPF was 8.3 pM nM-1.

With `COc1c([C@@H](CC(C)=O)c2ccccc2)c(=O)oc2cc(O)ccc12`, the RPF is on record as 31.2 pM nM-1.

Regarding `COc1c([C@@H](CC(C)=O)c2ccc(O)cc2)c(=O)oc2ccccc12`, the RPF is listed as 47.8 pM nM-1.

In the case of `COc1c([C@@H](CC(C)=O)c2ccccc2)c(=O)oc2ccc(O)cc12`, the RPF is reported as 19.1 pM nM-1.

Regarding `COC1(C)C[C@H](c2ccccc2)c2c(c3ccc(O)cc3oc2=O)O1` (some centres undefined), the RPF is on record as 19.3 pM nM-1.

Consider `CC(=O)C[C@H](c1ccccc1)c1c(O)c2cc(O)ccc2oc1=O`, for which the Metabolism rate turned out to be 113.7 pmol/min/nmol P-450 and the RPF was determined as 102 pmol/min/nmol.

`CC(=O)C[C@H](c1ccc(O)cc1)c1c(O)c2ccccc2oc1=O`: the Metabolism rate is 22.4 pmol/min/nmol P-450.

For `COC1(C)C[C@@H](c2ccccc2)c2c(c3cc(O)ccc3oc2=O)O1` (some centres undefined), the RPF is 14.8 pM nM-1.

Regarding `CC(=O)C[C@@H](c1ccccc1)c1c(O)c2ccc(O)cc2oc1=O`, the Metabolism rate was 216.8 pmol/min/nmol P-450 and the RPF was determined as 195 pmol/min/nmol.

The compound `CC(=O)C[C@@H](c1ccccc1)c1c(O)c2cc(O)ccc2oc1=O` came in with a Metabolism rate of 41.2 pmol/min/nmol P-450 and an RPF of 37.1 pmol/min/nmol.

For `CC(=O)C[C@@H](c1ccc(O)cc1)c1c(O)c2ccccc2oc1=O`, the Metabolism rate is listed as 13.7 pmol/min/nmol P-450.

For `COC1(C)C[C@@H](c2ccc(O)cc2)c2c(c3ccccc3oc2=O)O1` (some centres undefined), the RPF is listed as 64.8 pM nM-1.
